Reference: ChEMBL document CHEMBL1144097, “Triterpene trimers from Maytenus scutioides: cycloaddition compounds?” (J Nat Prod, 1999)
Activity calls are given as the source filed them.

Columns and labels:
Paenibacillus alvei = assay: Antibacterial activity against Bacillus alvei CECT 2 upto 40 ug/mL by disk diffusion test; type: functional, organism-based
Method in brief: (§1)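 Agar disk diffusion test. Bacterial strains were maintained on Nutrient Agar and the Candida albicans yeast on Sabouraud Agar, both at 37 °C.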

Staphylococcus warneri = assay: Antibacterial activity against Staphylococcus warneri CECT 236 upto 40 ug/mL by disk diffusion test; type: functional, organism-based; method in brief: as §1
Bacillus subtilis = assay: Antibacterial activity against Bacillus subtilis CECT 39 upto 40 ug/mL by disk diffusion test; type: functional, organism-based; method in brief: as §1
HeLa = assay: Cytotoxicity against human HeLa cells upto 40 ug/mL by MTT reduction assay; type: functional, cell-based
Method in brief: (§2)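 Cells were grown as monolayers in DMEM with 10% newborn calf serum and 1% penicillin-streptomycin mixture. They were kept at 37 °C, 5% CO2 and 90% humidity. Viability was read by colorimetric MTT reduction.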

Pseudomonas aeruginosa = assay: Antibacterial activity against Pseudomonas aeruginosa AK 958 upto 40 ug/mL by disk diffusion test; type: functional, organism-based; method in brief: as §1
Klebsiella pneumoniae = assay: Antibacterial activity against Klebsiella pneumoniae CECT 367 upto 40 ug/mL by disk diffusion test; type: functional, organism-based; method in brief: as §1
Proteus mirabilis = assay: Antibacterial activity against Proteus mirabilis CECT 170 upto 40 ug/mL by disk diffusion test; type: functional, organism-based; method in brief: as §1
Escherichia coli = assay: Antibacterial activity against Escherichia coli CECT 99 upto 40 ug/mL by disk diffusion test; type: functional, organism-based; method in brief: as §1
Hafnia alvei = assay: Antibacterial activity against Enterobacter hafniae CECT 400 upto 40 ug/mL by disk diffusion test; type: functional, organism-based; method in brief: as §1
[1] = system: Staphylococcus saprophyticus; assay: Antibacterial activity against Staphylococcus saprophyticus CECT 235 upto 40 ug/mL by disk diffusion test; type: functional, organism-based; method in brief: as §1
HEp-2 = assay: Cytotoxicity against human Hep2 cells upto 40 ug/mL by MTT reduction assay; type: functional, cell-based; method in brief: as §2
Priestia megaterium = assay: Antibacterial activity against Bacillus megaterium CECT 44 upto 40 ug/mL by disk diffusion test; type: functional, organism-based; method in brief: as §1
Salmonella typhimurium = assay: Antibacterial activity against Salmonella Typhimurium UBC 2 upto 40 ug/mL by disk diffusion test; type: functional, organism-based; conditions: Salmonella enterica subsp. enterica serovar Typhimurium; method in brief: as §1
Bacillus pumilus = assay: Antibacterial activity against Bacillus pumilus CECT 29 upto 40 ug/mL by disk diffusion test; type: functional, organism-based; method in brief: as §1
Staphylococcus aureus = assay: Antibacterial activity against Staphylococcus aureus ATCC 6538 upto 40 ug/mL by disk diffusion test; type: functional, organism-based; method in brief: as §1
Bacillus cereus = assay: Antibacterial activity against Bacillus cereus CECT 496 upto 40 ug/mL by disk diffusion test; type: functional, organism-based; method in brief: as §1
Staphylococcus = assay: Antibacterial activity against Staphylococcus albus SAB C1 upto 40 ug/mL by disk diffusion test; type: functional, organism-based; method in brief: as §1
[2] = system: Staphylococcus epidermidis; assay: Antibacterial activity against Staphylococcus epidermidis CECT 232 upto 40 ug/mL by disk diffusion test; type: functional, organism-based; method in brief: as §1
Micrococcus luteus = assay: Antibacterial activity against Micrococcus luteus CECT 241 upto 40 ug/mL by disk diffusion test; type: functional, organism-based; method in brief: as §1
Salmonella sp. = assay: Antibacterial activity against Salmonella sp. CECT 456 upto 40 ug/mL by disk diffusion test; type: functional, organism-based; method in brief: as §1
Candida albicans = assay: Antifungal activity against Candida albicans UBC 1 upto 40 ug/mL by disk diffusion test; type: functional, organism-based; method in brief: as §1

Measured: Activity

COC(=O)[C@]1(C)CC[C@]2(C)CC[C@]3(C)C4=CC=C5C(=CC(=O)[C@@]6(O)Oc7c(cc8c(c7C)[C@H]7Oc9c(cc%10c(c9C)CCC9[C@@]%10(C)CC[C@@]%10(C)[C@@H]%11C[C@](C)(C(=O)OC)CC[C@]%11(C)CC[C@]9%10C)O[C@H]7C7[C@@]8(C)CC[C@@]8(C)[C@@H]9C[C@](C)(C(=O)OC)CC[C@]9(C)CC[C@]78C)O[C@@]56C)[C@]4(C)CC[C@@]3(C)[C@@H]2C1 (stereo partly specified)
inactive: Paenibacillus alvei | Staphylococcus warneri | Bacillus subtilis | HeLa | Pseudomonas aeruginosa | Klebsiella pneumoniae | Proteus mirabilis | Escherichia coli | Hafnia alvei | [1] | HEp-2 | Priestia megaterium | Salmonella typhimurium | Bacillus pumilus | Staphylococcus aureus | Bacillus cereus | Staphylococcus | [2] | Micrococcus luteus | Salmonella sp. | Candida albicans
